Sampled rows, rich in hits. Any-hit rate of the full collection: about 1.7%.
CHO-K1 Ca PAM – counter-screen for M1 PAMs: effect in parental CHO-K1 cells; ATP EC20, Fluo-8 calcium fluorescence; 0% at ATP EC20, 100% at ATP max; activation, % at 3 µM; 360,000 tested, 0.02% active;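 active = activation above the run cutoff, the mean activation of all test compounds plus 3 SD, cut at about 40% in these data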;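 also: peak over basal fluorescence ratio in a 140 s read after ATP addition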
M5 ag – agonists of human muscarinic M5 receptor (CHRM5) | CHO-K1 hM5 cells, Fluo-8 calcium fluorescence; 0% DMSO wells, 100% maximal acetylcholine response | activation, % at 3 µM | P08912 | AID 624037 | 360,000 tested, 0.19% active;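 active = activation above the run's mean over test compounds plus 3 SD, cut at about 23% in these data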;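 also: signal is peak over basal fluorescence ratio across the kinetic read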
Target sequence (P08912 whole entry, looked up): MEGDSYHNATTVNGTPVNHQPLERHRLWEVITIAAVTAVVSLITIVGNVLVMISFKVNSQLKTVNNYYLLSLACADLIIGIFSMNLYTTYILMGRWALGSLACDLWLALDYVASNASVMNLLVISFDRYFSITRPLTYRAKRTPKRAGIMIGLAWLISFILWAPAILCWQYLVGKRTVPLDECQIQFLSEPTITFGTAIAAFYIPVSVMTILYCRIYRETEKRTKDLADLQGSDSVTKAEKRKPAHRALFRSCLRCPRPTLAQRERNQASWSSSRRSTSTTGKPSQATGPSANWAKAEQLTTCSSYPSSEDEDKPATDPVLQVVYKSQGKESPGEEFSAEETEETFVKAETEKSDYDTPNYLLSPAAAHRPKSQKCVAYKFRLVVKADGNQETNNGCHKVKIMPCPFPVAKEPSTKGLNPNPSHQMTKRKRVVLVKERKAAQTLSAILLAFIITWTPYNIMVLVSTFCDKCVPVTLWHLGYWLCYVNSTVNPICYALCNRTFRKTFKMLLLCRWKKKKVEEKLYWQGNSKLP
M5 PAM – CHRM5 positive allosteric modulation; P08912; CHO-K1 hM5, Fluo-8 calcium, ACh EC20 PAM; 0% = ACh EC20, 100% = ACh EC100; activation, % at 3 µM; 360,000 tested, 0.3% active; AID 624038;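 active = activation above the run cutoff, the mean activation of all test compounds plus 3 SD, cut at about 18% in these data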
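Measured by: Fluo-8 calcium fluorescence; material: human M5 receptor in CHO-K1 cells; schedule: Post-acetylcholine fluorescence recording 140 s; benchmarks: low control EC20 acetylcholine (0%), high control EC100 acetylcholine (100%); read-out: Max/basal fluorescence ratio as % of EC20–EC100 ACh window; compound: single dose, 3 µM nominal final test concentration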
M5 antag – antagonists of human muscarinic M5 receptor (CHRM5) | 360,000 tested, 0.59% active | inhibition, % at 3 µM | CHO-hM5 cells, Fluo-8 calcium fluorescence, ACh EC80 | AID 624040 | P08912;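 active = inhibition above a per-plate cutoff, the mean of that plate's test compounds plus 3 SD, cut at about 27% in these data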;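 also: 0% = acetylcholine EC80 with DMSO and 100% = DMSO without agonist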
CHO-K1 Ca antag – nonselective inhibitor or artifact in parental CHO-K1 cells | AID 602250 | 360,000 tested, 0.6% active | ATP-induced calcium, Fluo-8 fluorescence | inhibition, % at 3 µM;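 active = inhibition above a per-plate cutoff, the plate's mean sample inhibition plus 3 SD, cut at about 24% in these data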;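 also: 0% = DMSO plus EC80 ATP and 100% = DMSO alone without ATP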
CHO-K1 Ca ag – counter-screen for M1 agonists: effect in parental CHO-K1 cells; Fluo-8 calcium fluorescence; scaled to maximal ATP response, vehicle zero; activation, % at 3 µM; 360,000 tested, 0.48% active; in the data active = activation above about 15%;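 also: untransfected CHO-K1 host cells lacking M1 receptor as counterscreen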
Active calls of the source: *.

Results for CC(=O)c1cc(Cl)ccc1OCc1cccc(S(=O)(=O)N2CCOCC2)c1 ?
CHO-K1 Ca PAM: -3.5; M5 ag: 2.7; M5 PAM: -17.5; M5 antag: 9.8; CHO-K1 Ca antag: 5.5; CHO-K1 Ca ag: 16.4*

Results for N#Cc1c2n(c(=S)n(-c3ccccc3)c1=O)CCCCC2 ?
CHO-K1 Ca PAM: 11.1; M5 ag: -4.4; M5 PAM: -1.4; M5 antag: 2.1; CHO-K1 Ca antag: -7.3; CHO-K1 Ca ag: 1.5

How did O=C(CN1CCC(NC(=O)Nc2ccccc2-c2ccccc2)CC1)NCc1ccco1 do in these assays?
CHO-K1 Ca PAM: 16.1; M5 ag: -6.7; M5 PAM: -17.6; M5 antag: 60.7*; CHO-K1 Ca antag: -13.7; CHO-K1 Ca ag: 0.9

Results for O=C1C=C(NNC(=O)c2ccncc2)CC(c2ccccc2)C1 (stereo unspecified) ?
CHO-K1 Ca PAM: -2.2; M5 ag: 32.6*; M5 PAM: -11.7; M5 antag: 8.3; CHO-K1 Ca antag: 3.5; CHO-K1 Ca ag: 7.5

How did CC(C[N+](C)(C)C)OC(=O)C1(c2ccccc2)CCCC1 (stereo unspecified) do in these assays?
CHO-K1 Ca PAM: 16.9; M5 ag: -21.6; M5 PAM: -31.7; M5 antag: 42.0*; CHO-K1 Ca antag: -11.0; CHO-K1 Ca ag: 1.1

What do the screens show for `O=S(=O)(c1cccc(F)c1)N1CCN(c2ncnc3scc(-c4ccc(F)cc4)c23)CC1`?
CHO-K1 Ca PAM: -19.4; M5 ag: 0.0; M5 PAM: -11.4; M5 antag: 9.6; CHO-K1 Ca antag: 5.6; CHO-K1 Ca ag: -0.4

Results for COc1ccc(C)cc1NC(=O)COC(=O)c1c(C)nn(-c2ccccc2)c1C ?
CHO-K1 Ca PAM: 14.8; M5 ag: 5.3; M5 PAM: -9.6; M5 antag: -2.8; CHO-K1 Ca antag: -14.0; CHO-K1 Ca ag: 6.7

What do the screens show for `COc1cc(NC(=O)C(C)Oc2ccccc2)c(OC)cc1NC(=O)c1ccccc1` (stereo unspecified)?
CHO-K1 Ca PAM: -24.2; M5 ag: -0.2; M5 PAM: 8.1; M5 antag: 0.9; CHO-K1 Ca antag: 24.3*; CHO-K1 Ca ag: -0.3

How did COc1ccccc1C(=O)N/N=C(\C)CC(=O)Nc1ccc(Cl)cn1 do in these assays?
CHO-K1 Ca PAM: -9.2; M5 ag: -1.7; M5 PAM: 7.8; M5 antag: -1.4; CHO-K1 Ca antag: 10.6; CHO-K1 Ca ag: 11.5

How did O=C(NC1CCCN(Cc2ccc(Cl)cc2)C1)c1cccc(N2CCCC2=O)c1 (stereo unspecified) do in these assays?
CHO-K1 Ca PAM: 0.4; M5 ag: -4.7; M5 PAM: -6.6; M5 antag: 5.8; CHO-K1 Ca antag: -6.2; CHO-K1 Ca ag: -0.2

Results for Cc1ccccc1-n1nnnc1SCC(N)=O ?
CHO-K1 Ca PAM: 23.8; M5 ag: 2.6; M5 PAM: 4.6; M5 antag: -2.7; CHO-K1 Ca antag: -12.8; CHO-K1 Ca ag: 0.6

Results for COc1ccc([C@@H]2CC(=O)[C@@H]3CN(S(=O)(=O)c4ccc(Cl)cc4)[C@H](c4ccc(C)cc4)C[C@@H]3N2S(=O)(=O)c2ccccc2)cc1 ?
CHO-K1 Ca PAM: 10.7; M5 ag: -1.0; M5 PAM: -4.0; M5 antag: 7.5; CHO-K1 Ca antag: -17.5; CHO-K1 Ca ag: 0.2

Results for CC(=O)c1ccc(OCc2cc(C(=O)N3CCCCC3c3cccnc3)no2)cc1 (stereo unspecified) ?
CHO-K1 Ca PAM: -5.3; M5 ag: 4.0; M5 PAM: -12.7; M5 antag: 8.3; CHO-K1 Ca antag: -0.6; CHO-K1 Ca ag: 15.8*

Results for O=C(O)C1CCCCC1C(=O)NCCCn1ccnc1 (stereo unspecified) ?
CHO-K1 Ca PAM: -13.0; M5 ag: -2.1; M5 PAM: -1.3; M5 antag: 0.8; CHO-K1 Ca antag: 12.9; CHO-K1 Ca ag: 0.2

What do the screens show for `CCn1c(P(C)(=O)O)nc2cc(NC(=O)c3ccccc3Cl)ccc21`?
CHO-K1 Ca PAM: -13.0; M5 ag: -1.4; M5 PAM: -5.4; M5 antag: 10.6; CHO-K1 Ca antag: 24.2*; CHO-K1 Ca ag: -0.1

How did COc1ccc(CCNC(=O)C2CC2)cc1 do in these assays?
CHO-K1 Ca PAM: -22.5; M5 ag: 0.1; M5 PAM: 2.4; M5 antag: 5.3; CHO-K1 Ca antag: 27.9*; CHO-K1 Ca ag: -0.2

How did CC(C)c1ccc2c(c1)C(=O)NC(C)(C)C2 do in these assays?
CHO-K1 Ca PAM: 17.5; M5 ag: -3.4; M5 PAM: 1.0; M5 antag: -1.3; CHO-K1 Ca antag: -8.0; CHO-K1 Ca ag: -0.5

High-throughput results deposited in PubChem by The Scripps Research Institute Molecular Screening Center.
